# Assay results from ChEMBL document CHEMBL3580599, “Synthesis and Biological Evaluation of Novel Homoisoflavonoids for Retinal Neovascularization” (J Med Chem, 2015).
# The source made the active and inactive calls. No cut-off for these calls is given here.
# Assays:
# [1] = Induction of apoptosis in human HREC cells assessed as activated caspase 3 up to 2 uM after 4 hrs by immunofluorescence assay; assay type: functional
# Outline: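 HRECs on coated coverslips, overnight in EGM-2, then treated 4 h at indicated concentrations. Fixed in 4% paraformaldehyde, permeabilized with 0.5% Triton X-100, immunostained for activated caspase 3 and imaged by confocal microscopy. Staurosporine 1 μM served as positive control.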
# [2] = Growth inhibition of human 92-1 cells assessed as reduction in cell number after 48 hrs by alamarBlue based fluorescence assay; assay type: functional
# Outline: (§1)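 Cells (2,500 per well in growth medium) were allowed 24 h, then exposed 48 h to compound over 0.5 nM–500 μM. alamarBlue was added and fluorescence read 4 h later (ex 560/em 590 nm). Dose-response curves were fitted relative to DMSO control; compounds not reducing cell number ≥50% at the top concentration were reported as GI50 >100 μM.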
# HREC [3] = assay: Antiangiogenic activity in human HREC cells assessed as inhibition of tube formation after 8 hrs by matrigel assay; assay type: functional, cell-based
# Outline: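 HRECs, 7,500 per well in EGM-2, plated on Matrigel basement membrane with or without compound; after 8 h, imaged and tube length measured by image analysis.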
# [4] = Selectivity ratio of GI50 for human 92-1 cells to GI50 for human HREC cells; assay type: ADME, cell-based; details: 92-1 cells and HREC cells
# [5] = Selectivity ratio of GI50 for human Y79 cells to GI50 for human HREC cells; assay type: ADME, cell-based; details: Y79 cells and HREC cells
# [6] = Toxicity in human HREC cells up to 2 uM by trypan blue exclusion assay; assay type: cell-based
# Outline: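 HRECs in complete EGM-2 grown to 70% confluency, then treated 48 h with compound. After trypsinization, live and dead cells, including floating cells, were counted by Trypan blue on a hemocytometer. Viability taken as live/total cells. n = 3, triplicate experiments, SEM.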
# Mus musculus [7] = organism: Mus musculus; assay: Ocular toxicity in mouse model assessed as gross morphological changes in retinal vasculature at 1 uM; assay type: organism-based; details: in vivo
# Outline: (§2)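 Newborn C57BL/6 pups with nursing mother held in 75% O₂ from P7 to P12. At P12, under isoflurane, 0.5 μL of a 10 μM solution (DMSO stock diluted into PBS) was injected intravitreally into each eye, estimated to give 1 μM in vitreous. Controls got vehicle or 5 ng anti-VEGF antibody. Retinas were whole-mounted, stained with isolectin B4-Alexa 488 and imaged by confocal microscopy.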
# [8] = (§3) Growth inhibition of human HREC cells assessed as reduction in cell number after 48 hrs by alamarBlue based fluorescence assay; assay type: functional; outline: as §1
# HREC [9] = assay: as §3; assay type: functional; outline: as §1
# Mus musculus [10] = organism: Mus musculus; assay: Inhibition of retinal neovascularization in oxygen-induced retinopathy mouse model at 1 uM in each eye relative to vehicle treated control; assay type: functional, organism-based; outline: as §2
# [11] = Growth inhibition of human HUVEC cells assessed as reduction in cell number after 48 hrs by alamarBlue based fluorescence assay; outline: as §1
# [12] = Selectivity ratio of GI50 for HUVEC cells to GI50 for human HREC cells; assay type: ADME, cell-based; details: HUVEC cells and HREC cells, read-out: RatioGI50
# Y79 = assay: Growth inhibition of human Y79 cells assessed as reduction in cell number after 48 hrs by alamarBlue based fluorescence assay; assay type: functional; details: Y79, 48 h; outline: as §1
# [13] = Induction of apoptosis in human HREC cells assessed as nuclear morphology after 8 hrs by EdU incorporation assay; assay type: cell-based
# Outline: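 HRECs (25,000) on attachment-factor-coated coverslips, 24 h growth, then 12 h in serum-free EBM-2. Incubated 8 h with 10 μM EdU plus compound at various concentrations, then processed by click chemistry with DAPI counterstain and imaged. Nuclear morphology and EdU-positive cells were scored by image analysis. n = 3, at least triplicate experiments, SEM.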
# HREC [14] = assay: Induction of cell cycle arrest in human HREC cells assessed as cells accumulation at G2/M phase after 48 hrs by propidium iodide before flow cytometry analysis; assay type: functional, cell-based
# Outline: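 HRECs grown to 50% confluency in EGM-2, serum-starved overnight, then 48 h in fresh EGM-2 with compound. Fixed in 66% EtOH 2 h at 4 °C, stained with 20 μg/mL propidium iodide with 0.1% Triton X-100 and RNase for 30 min at 37 °C, then analysed by flow cytometry. Duplicate experiments.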
# [15] = Induction of apoptosis in human HREC cells up to 2 uM after 4 hrs by TUNEL assay; assay type: functional
# Outline: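 HRECs, 25,000 per coated coverslip, grown overnight in EGM-2, then 4 h in fresh medium with compound. Fixed in 4% paraformaldehyde 20 min at room temperature, permeabilized with 0.25% Triton X-100 20 min, then TUNEL-labelled with DAPI counterstain. Percent apoptotic cells counted on three low-power fields per coverslip. n = 3, SEM.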
# HREC [16] = assay: Inhibition of cell migration in human HREC cells after 8 hrs scratch-wound assay; assay type: functional, cell-based
# Outline: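 HRECs (10⁵ per coated well) grown to confluence in EGM-2, starved 12 h in serum-free EBM-2, then scratched with a pipette tip and rinsed. Incubated in EGM-2 with compound at 37 °C, 5% CO₂. After 8 h, cells migrated into the scratch were counted from images.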
smiles,measurement,setting,value
COc1ccc(CC2COc3cc(OC)c(OC)c(OC)c3C2=O)cc1OC(=O)[C@H](Cc1ccccc1)NC(=O)OC(C)(C)C (some centres not stated),Activity,[1],<10%
same,GI50,[2],> 100000 nM
same,inhibition,HREC [3],Dose-dependent effect
same,selectivity ratio,[4],> 1000
same,selectivity ratio,[5],218
same,Activity,[6],Non-toxic
same,Activity,Mus musculus [7],Non-toxic
same,GI50,[8],55 nM
same,inhibition,HREC [9],Dose-dependent effect
same,inhibition,Mus musculus [10],Active
same,GI50 at 48 h,[11],750 nM
same,selectivity ratio,[12],14
same,GI50,Y79,12000 nM
same,Activity,[13],Non-toxic
same,Activity,HREC [14],Dose-dependent effect
same,Activity,[15],<10%
same,inhibition,HREC [16],Dose-dependent effect
